Measured values taken from ChEMBL document CHEMBL2390903, “Anti-tubercular agents. Part 7: a new class of diarylpyrrole-oxazolidinone conjugates as antimycobacterial agents” (Eur J Med Chem, 2013).
≈ marks a conversion by molar mass, not a printed value.

Key:
[1] = tested on: Mycobacterium tuberculosis; assay: Antitubercular activity against Mycobacterium tuberculosis XDR-1 assessed as growth inhibition after 2 to 3 weeks by broth microdilution method; type: functional
How it was run: (§1)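 Primary screen of all compounds against H37Rv at a single concentration in triplicate by microplate dilution. Actives then went to MIC determination by broth microdilution against H37Rv, rifampicin-resistant and XDR-1 isolates. Plates incubated 2–3 weeks at 37 °C in a CO2 incubator. MIC read visually as absence of growth turbidity. Rifampicin and linezolid served as reference drugs.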

[2] = tested on: Mycobacterium tuberculosis; assay: Antitubercular activity against Mycobacterium tuberculosis H37Rv assessed as growth inhibition after 2 to 3 weeks by broth microdilution method; type: functional; how it was run: as §1
Pseudomonas aeruginosa = assay: Antibacterial activity against Pseudomonas aeruginosa MTCC 2453 assessed as growth inhibition after 24 hrs by agar dilution method; type: functional; conditions: MTCC 2453, 24 h
Bacillus subtilis [3] = assay: Antibacterial activity against Bacillus subtilis MTCC 121 assessed as growth inhibition after 24 hrs by agar dilution method; type: functional; conditions: MTCC 121, 24 h
Escherichia coli = assay: Antibacterial activity against Escherichia coli MTCC 739 assessed as growth inhibition after 24 hrs by agar dilution method; type: functional; conditions: MTCC 739, 24 h
Micrococcus luteus [4] = assay: Antibacterial activity against Micrococcus luteus MTCC 2470 assessed as growth inhibition after 24 hrs by agar dilution method; type: functional; conditions: MTCC 2470, 24 h
Staphylococcus [5] = assay: Antibacterial activity against 16-membered ring macrolide- lincosamide-streptogramin B-resistant Staphylococcus MTCC 2940 assessed as growth inhibition after 24 hrs by agar dilution method; type: functional; conditions: MTCC 2940, 24 h
Staphylococcus aureus [6] = assay: Antibacterial activity against Staphylococcus aureus MTCC 96 assessed as growth inhibition after 24 hrs by agar dilution method; type: functional; conditions: MTCC 96, 24 h
Bacillus subtilis [7] = assay: Antibacterial activity against Bacillus subtilis MTCC 121 assessed as growth inhibition at 20 ug/mL after 24 hrs; type: functional; conditions: MTCC 121, 24 h, read-out: IZ
Micrococcus luteus [8] = assay: Antibacterial activity against Micrococcus luteus MTCC 2470 assessed as growth inhibition at 20 ug/mL after 24 hrs; type: functional; conditions: MTCC 2470, 24 h, read-out: IZ
Staphylococcus [9] = assay: Antibacterial activity against 16-membered ring macrolide- lincosamide-streptogramin B-resistant Staphylococcus MTCC 2940 assessed as growth inhibition at 20 ug/mL after 24 hrs; type: functional; conditions: MTCC 2940, 24 h, read-out: IZ
Staphylococcus aureus [10] = assay: Antibacterial activity against Staphylococcus aureus MTCC 96 assessed as growth inhibition at 20 ug/mL after 24 hrs; type: functional; conditions: MTCC 96, 24 h, read-out: IZ
[11] = Cytotoxicity against mouse J744 cells assessed as growth inhibition after 24 hrs by MTT assay; type: cell-based; conditions: J744, 24 h
How it was run: (§2)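 Mouse J-774 macrophages exposed to test material (40) in RPMI with 10% FCS for 24 h at 37 °C under CO2. MTT then added with a further 3 h incubation. Formazan absorbance read at […]. Percent cytotoxicity calculated relative to untreated cells.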

[12] = Selectivity index, ratio of IC50 for mouse J744 cells to MIC for Mycobacterium tuberculosis H37Rv; type: functional
[13] = Cytotoxicity against mouse J744 cells assessed as growth inhibition at 40 ug/mL after 24 hrs by MTT assay relative to control; type: cell-based; conditions: read-out: GI; how it was run: as §2

SMILES | MIC [1] [µg/mL] | MIC [2] [µg/mL] | MIC (Pseudomonas aeruginosa) [µg/mL] | MIC (Bacillus subtilis [3]) [µg/mL] | MIC (Escherichia coli) [µg/mL] | MIC (Micrococcus luteus [4]) [µg/mL] | MIC (Staphylococcus [5]) [µg/mL] | MIC (Staphylococcus aureus [6]) [µg/mL] | zone of inhibition at 20 µg/mL (Bacillus subtilis [7]) [mm] | zone of inhibition at 20 µg/mL (Micrococcus luteus [8]) [mm] | zone of inhibition at 20 µg/mL (Staphylococcus [9]) [mm] | zone of inhibition at 20 µg/mL (Staphylococcus aureus [10]) [mm] | IC50 [11] [µM] | Selectivity Index [12] | inhibition at 24 h, 40 ug/mL [13] [%]
CO[C@H]1/C=C/O[C@@]2(C)Oc3c(C)c(O)c4c(O)c(c(/C=N/N5CCN(C)CC5)c(O)c4c3C2=O)NC(=O)/C(C)=C\C=C\[C@H](C)[C@H](O)[C@@H](C)[C@@H](O)[C@@H](C)[C@H](OC(C)=O)[C@@H]1C [RIFAMPIN] | 2 (≈ 2.43 µM) | 0.2 (≈ 0.243 µM) |  |  |  |  |  |  |  |  |  |  |  |  | 
Cc1ccccc1-c1cc(CN2CCN(c3ccc(N4C[C@H](Cn5cc(-c6cncn6C)nn5)OC4=O)cc3F)CC2)c(C)n1-c1ccc(F)c(F)c1 | > 16 | > 6.25 | > 40 | > 30 | > 40 | 10 (≈ 13.9 µM) | > 30 | 10 (≈ 13.9 µM) |  |  |  |  |  |  | 
Cc1cccc(-c2cn(C[C@H]3CN(c4ccc(N5CCN(Cc6cc(-c7ccccc7C)n(-c7ccc(F)cc7)c6C)CC5)c(F)c4)C(=O)O3)nn2)c1 | > 16 | > 16 | > 40 | 9 (≈ 12.6 µM) | > 40 | > 40 | > 40 | > 40 |  |  |  |  |  |  | 
Cc1c(CN2CCN(c3ccc(N4C[C@H](Cn5cc(-c6cncn6C)nn5)OC4=O)cc3F)CC2)cc(-c2ccc(F)cc2F)n1-c1ccc(F)cc1 | 16 (≈ 22 µM) | > 6.25 | > 40 | > 30 | > 40 | > 30 | > 30 | 16 (≈ 22 µM) |  |  |  |  |  |  | 
Cc1ccc(-c2cc(CN3CCN(c4ccc(N5C[C@H](Cn6cc(-c7ccccc7)nn6)OC5=O)cc4F)CC3)c(C)n2-c2ccc(Cl)c(Cl)c2)cc1 | > 16 | > 16 | > 40 | 2.5 (≈ 3.33 µM) | > 40 | 0.5 (≈ 0.666 µM) | 9 (≈ 12 µM) | 8 (≈ 10.7 µM) | 14 | 17 | 19 | 21 |  |  | 
Cc1c(CN2CCN(c3ccc(N4C[C@H](Cn5cc(-c6ccccn6)nn5)OC4=O)cc3F)CC2)cc(-c2ccc(Cl)c(F)c2)n1-c1ccc(OC(F)(F)F)cc1 | > 16 | 4 (≈ 4.97 µM) | > 40 | 16 (≈ 19.9 µM) | > 40 | 8 (≈ 9.94 µM) | 9 (≈ 11.2 µM) | > 30 |  |  |  |  | > 40 | >10 | 37.7
Cc1c(CN2CCN(c3ccc(N4C[C@H](Cn5cc(-c6ccccc6)nn5)OC4=O)cc3F)CC2)cc(-c2cccc(Cl)c2)n1-c1ccccc1F | > 16 | > 16 | > 40 | > 40 | > 40 | 8 (≈ 11.1 µM) | 10 (≈ 13.9 µM) | > 40 |  |  |  |  |  |  | 
CC(=O)NC[C@H]1CN(c2ccc(N3CCN(Cc4cc(-c5ccccc5C)n(-c5ccc(F)cc5)c4C)CC3)c(F)c2)C(=O)O1 |  |  | > 40 | 3 (≈ 4.89 µM) | > 40 | 1.5 (≈ 2.44 µM) | 5 (≈ 8.15 µM) | 1.5 (≈ 2.44 µM) |  |  |  |  |  |  | 
Cc1c(CN2CCN(c3ccc(N4C[C@H](Cn5cc(-c6ccccc6)nn5)OC4=O)cc3F)CC2)cc(-c2ccc(F)cc2F)n1-c1cc(F)ccc1Br | > 16 | > 16 |  |  |  |  |  |  |  |  |  |  |  |  | 
Cc1ccc(-c2cc(CN3CCN(c4ccc(N5C[C@H](Cn6cc(-c7ccccn7)nn6)OC5=O)cc4F)CC3)c(C)n2-c2ccc(Cl)c(Cl)c2)cc1 | 16 (≈ 21.3 µM) | 4 (≈ 5.32 µM) | > 40 | 1 (≈ 1.33 µM) | > 40 | 2.5 (≈ 3.33 µM) | > 40 | 8 (≈ 10.6 µM) |  |  |  |  |  |  | 
CC(=O)NC[C@H]1CN(c2ccc(N3CCN(Cc4cc(-c5ccc(F)cc5F)n(-c5cc(F)ccc5Br)c4C)CC3)c(F)c2)C(=O)O1 | > 16 | 8 (≈ 11.2 µM) | > 40 | 2.5 (≈ 3.5 µM) | > 40 | 5 (≈ 7 µM) | 5 (≈ 7 µM) | 3 (≈ 4.2 µM) | 14 | 19 | 18 | 20 |  |  | 
CC(=O)NC[C@H]1CN(c2ccc(N3CCN(Cc4cc(-c5cccc(Cl)c5)n(-c5ccccc5F)c4C)CC3)c(F)c2)C(=O)O1 | > 16 | 8 (≈ 12.6 µM) | > 40 | 1.5 (≈ 2.37 µM) | > 40 | 1.5 (≈ 2.37 µM) | 2 (≈ 3.15 µM) | 0.5 (≈ 0.788 µM) | 18 | 27 | 23 | 18 |  |  | 
Cc1ccccc1-c1cc(CN2CCN(c3ccc(N4C[C@H](Cn5cc(-c6ccccn6)nn5)OC4=O)cc3F)CC2)c(C)n1-c1ccc(F)c(F)c1 | 16 (≈ 22.3 µM) | 4 (≈ 5.56 µM) | > 40 | 12 (≈ 16.7 µM) | > 40 | > 30 | 5 (≈ 6.96 µM) | > 30 |  |  |  |  | > 40 | >10 | 40
Cc1c(CN2CCN(c3ccc(N4C[C@H](Cn5cc(-c6ccccc6)nn5)OC4=O)cc3F)CC2)cc(-c2ccc(Cl)c(F)c2)n1-c1ccc(OC(F)(F)F)cc1 | > 16 | > 16 | > 40 | > 40 | > 40 | 8 (≈ 9.95 µM) | > 40 | > 40 |  |  |  |  |  |  | 
Cc1ccccc1-c1cc(CN2CCN(c3ccc(N4C[C@H](Cn5cc(-c6cncn6C)nn5)OC4=O)cc3F)CC2)c(C)n1-c1ccc(F)cc1 | 8 (≈ 11.4 µM) | 2 (≈ 2.84 µM) | > 40 | > 30 | > 40 | > 30 | > 30 | 10 (≈ 14.2 µM) |  |  |  |  | > 40 | >10 | 49.3
Cc1c(CN2CCN(c3ccc(N4C[C@H](Cn5cc(-c6cncn6C)nn5)OC4=O)cc3F)CC2)cc(-c2ccc(C(C)C)cc2)n1-c1ccc(F)cc1F | 4 (≈ 5.33 µM) | 4 (≈ 5.33 µM) | > 40 | > 30 | > 40 | > 30 | > 30 | 8 (≈ 10.7 µM) |  |  |  |  | > 40 | >10 | 44.7
Cc1c(CN2CCN(c3ccc(N4C[C@H](Cn5cc(-c6ccccn6)nn5)OC4=O)cc3F)CC2)cc(-c2ccc(F)cc2F)n1-c1cc(F)ccc1Br |  |  |  |  |  |  |  |  |  |  |  |  | > 40 | >10 | 43.9
